One compound from ChEMBL document CHEMBL4622869, “Discovery and structure-activity relationships study of positive allosteric modulators of the M3 muscarinic acetylcholine receptor” (Bioorg Med Chem, 2020) can be followed below.

The target in data set [1] is T1, Muscarinic acetylcholine receptor M5 (Rattus norvegicus) (UniProt P08911).
T1 sequence (whole entry): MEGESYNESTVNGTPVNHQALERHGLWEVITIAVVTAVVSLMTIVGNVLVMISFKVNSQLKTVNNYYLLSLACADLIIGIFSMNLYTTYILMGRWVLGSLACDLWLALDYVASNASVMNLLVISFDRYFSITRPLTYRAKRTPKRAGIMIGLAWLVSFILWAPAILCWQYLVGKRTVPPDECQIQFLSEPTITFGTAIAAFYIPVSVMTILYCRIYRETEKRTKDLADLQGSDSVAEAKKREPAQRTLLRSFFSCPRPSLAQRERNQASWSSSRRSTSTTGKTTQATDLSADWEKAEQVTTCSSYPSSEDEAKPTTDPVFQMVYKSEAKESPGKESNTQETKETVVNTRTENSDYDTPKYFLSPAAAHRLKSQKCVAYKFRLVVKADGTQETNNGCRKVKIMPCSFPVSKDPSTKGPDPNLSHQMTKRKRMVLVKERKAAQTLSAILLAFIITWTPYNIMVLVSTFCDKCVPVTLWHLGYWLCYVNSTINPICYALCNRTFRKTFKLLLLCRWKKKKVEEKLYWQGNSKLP
Description: Positive allosteric modulation of recombinant rat muscarinic acetylcholine receptor M5 expressed in CHOK1 cells assessed as increase in carbachol-induced intracellular calcium flux at 10 uM preincubated for 5 mins followed by carbachol addition by Fluo4-AM dye based FLIPR assay relative to carbachol. In kind it is functional, cell-based. To be noted: CHO-K1. The method in brief: (§1)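 CHO-K1 cells stably expressing human or rat M1–M5; M2 and M4 lines also co-express human Gα16. Cells loaded with 3.1 μM Fluo-4 AM in HBSS/20 mM HEPES pH 7.5/BSA/2.5 mM probenecid for ~2 h at room temperature. Test substance at 10 μM final, then carbachol (0.0024 nM–100 μM) ~5 min later; Ca2+ read by FLIPR Tetra. Fold shift = carbachol EC50 without / with test substance, from logistic fits.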

Data set [2] is described as follows: Half life in Crl:CD(SD) rat at 1 mg/kg, po measured up to 24 hrs by LC-MS/MS analysis. The data set is classed as ADME, organism-based. To be noted: in vivo. The method in brief:
(§2)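 Male Crl:CD(SD) rats, 8 weeks old, food deprived (n=4); iv 0.3 mg/kg or po 1 mg/kg in DMF/propylene glycol/water for injection (1/1/8) containing 1 M NaOH (2 equivalents). Plasma sampled to 24 h, assayed by validated LC-MS/MS. Parameters from each animal by noncompartmental analysis, reported as means.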

The target of data set [3] is T2, Muscarinic acetylcholine receptor M2 (Rattus norvegicus) (UniProt P10980).
T2 sequence (whole entry): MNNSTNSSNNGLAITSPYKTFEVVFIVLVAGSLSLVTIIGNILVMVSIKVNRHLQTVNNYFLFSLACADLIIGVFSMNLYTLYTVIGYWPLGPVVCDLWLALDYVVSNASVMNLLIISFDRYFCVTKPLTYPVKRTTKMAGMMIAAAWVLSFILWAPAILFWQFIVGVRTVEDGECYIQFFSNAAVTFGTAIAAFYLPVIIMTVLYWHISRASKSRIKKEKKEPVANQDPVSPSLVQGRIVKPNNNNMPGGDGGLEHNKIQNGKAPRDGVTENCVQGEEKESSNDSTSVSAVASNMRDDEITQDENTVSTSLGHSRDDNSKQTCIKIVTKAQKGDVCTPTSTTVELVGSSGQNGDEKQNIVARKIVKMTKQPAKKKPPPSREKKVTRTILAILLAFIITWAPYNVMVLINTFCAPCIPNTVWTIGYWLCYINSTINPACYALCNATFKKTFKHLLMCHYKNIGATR
The experiment in a line: Positive allosteric modulation of recombinant rat muscarinic acetylcholine receptor M2 expressed in CHOK1 cells coexpressing G-alpha16 assessed as increase in carbachol-induced intracellular calcium flux at 10 uM preincubated for 5 mins followed by carbachol addition by Fluo4-AM dye based FLIPR assay relative to carbachol. The data set is classed as functional, cell-based. To be noted: CHO-K1. The method in brief:
as §1
For orientation: A change in cytosolic calcium serves as a functional read-out for many receptors and channels.

In data set [4] the target is Muscarinic acetylcholine receptor M3 (Homo sapiens) (UniProt P20309). Description: Positive allosteric modulation of recombinant human muscarinic acetylcholine receptor M3 expressed in CHOK1 cells assessed as increase in carbachol-induced intracellular calcium flux preincubated for 5 mins followed by carbachol addition by Fluo4-AM dye based FLIPR assay. In kind it is functional, cell-based. The note with it: CHO-K1. The procedure, abridged: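 Human M3 in CHO-K1 cells, Fluo-4 AM loaded (3.1 μM, ~2 h, room temperature). Test substance at 0.01–30 μM added ~5 min before a carbachol concentration series (0.0024 nM–100 μM); Ca2+ flux read on FLIPR Tetra to give carbachol concentration-response curves, with DMSO as vehicle.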

Data set [5] shares this target. The experiment in a line: Positive allosteric modulation of recombinant human muscarinic acetylcholine receptor M3 expressed in CHOK1 cells assessed as increase in carbachol-induced intracellular calcium flux at 10 uM preincubated for 5 mins followed by carbachol addition by Fluo4-AM dye based FLIPR assay relative to carbachol. The note with it: CHO-K1. The data set is classed as functional, cell-based. The procedure, abridged:
as §1

The nature of data set [6]: Total clearance in Crl:CD(SD) rat at 0.3 mg/kg, iv measured up to 24 hrs by LC-MS/MS analysis. In kind it is ADME, organism-based. To be noted: in vivo. The procedure, abridged: as §2
The target of data set [7] is Muscarinic acetylcholine receptor M3 (Rattus norvegicus) (UniProt P08483). Description: Positive allosteric modulation of recombinant rat muscarinic acetylcholine receptor M3 expressed in CHOK1 cells assessed as increase in carbachol-induced intracellular calcium flux at 10 uM preincubated for 5 mins followed by carbachol addition by Fluo4-AM dye based FLIPR assay relative to carbachol. The data set is classed as functional, cell-based. To be noted: CHO-K1. The procedure, abridged: as §1

Data set [8] addresses T3, Muscarinic acetylcholine receptor M5 (Homo sapiens) (UniProt P08912).
T3 sequence (whole entry): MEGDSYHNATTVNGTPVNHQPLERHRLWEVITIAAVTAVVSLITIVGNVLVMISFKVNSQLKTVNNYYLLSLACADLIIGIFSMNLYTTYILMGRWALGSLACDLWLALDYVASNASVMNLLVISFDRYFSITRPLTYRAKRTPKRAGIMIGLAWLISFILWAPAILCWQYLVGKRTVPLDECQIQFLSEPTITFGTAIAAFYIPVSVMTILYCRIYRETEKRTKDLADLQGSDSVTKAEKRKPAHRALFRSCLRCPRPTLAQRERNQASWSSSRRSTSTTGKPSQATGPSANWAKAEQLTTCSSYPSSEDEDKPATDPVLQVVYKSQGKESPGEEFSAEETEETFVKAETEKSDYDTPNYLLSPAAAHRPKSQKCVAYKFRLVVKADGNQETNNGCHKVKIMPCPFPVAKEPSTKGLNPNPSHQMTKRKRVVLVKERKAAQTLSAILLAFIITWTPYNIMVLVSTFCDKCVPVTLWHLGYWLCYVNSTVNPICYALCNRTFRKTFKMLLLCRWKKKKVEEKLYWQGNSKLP
Description: Positive allosteric modulation of recombinant human muscarinic acetylcholine receptor M5 expressed in CHOK1 cells assessed as increase in carbachol-induced intracellular calcium flux at 10 uM preincubated for 5 mins followed by carbachol addition by Fluo4-AM dye based FLIPR assay relative to carbachol. The note with it: CHO-K1. The data set is classed as functional, cell-based. The method in brief:
as §1

Chain of Muscarinic acetylcholine receptor M3 (Homo sapiens) (P20309 whole entry, looked up): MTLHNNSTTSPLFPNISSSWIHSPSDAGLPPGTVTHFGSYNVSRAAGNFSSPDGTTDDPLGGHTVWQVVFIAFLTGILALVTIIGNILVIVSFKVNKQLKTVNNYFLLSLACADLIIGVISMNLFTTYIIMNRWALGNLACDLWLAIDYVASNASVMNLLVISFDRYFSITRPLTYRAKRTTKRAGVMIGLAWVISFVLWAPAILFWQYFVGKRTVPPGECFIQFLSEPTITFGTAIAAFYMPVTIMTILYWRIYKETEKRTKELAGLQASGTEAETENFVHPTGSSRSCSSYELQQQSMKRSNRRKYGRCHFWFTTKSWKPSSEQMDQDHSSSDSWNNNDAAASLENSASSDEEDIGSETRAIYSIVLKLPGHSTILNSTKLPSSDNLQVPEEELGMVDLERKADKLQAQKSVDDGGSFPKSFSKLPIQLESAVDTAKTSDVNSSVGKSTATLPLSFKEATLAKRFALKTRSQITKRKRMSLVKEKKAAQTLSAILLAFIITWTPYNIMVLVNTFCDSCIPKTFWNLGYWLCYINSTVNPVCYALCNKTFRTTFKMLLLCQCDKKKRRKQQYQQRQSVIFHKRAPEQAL
Chain of Muscarinic acetylcholine receptor M3 (Rattus norvegicus) (P08483 whole entry, looked up): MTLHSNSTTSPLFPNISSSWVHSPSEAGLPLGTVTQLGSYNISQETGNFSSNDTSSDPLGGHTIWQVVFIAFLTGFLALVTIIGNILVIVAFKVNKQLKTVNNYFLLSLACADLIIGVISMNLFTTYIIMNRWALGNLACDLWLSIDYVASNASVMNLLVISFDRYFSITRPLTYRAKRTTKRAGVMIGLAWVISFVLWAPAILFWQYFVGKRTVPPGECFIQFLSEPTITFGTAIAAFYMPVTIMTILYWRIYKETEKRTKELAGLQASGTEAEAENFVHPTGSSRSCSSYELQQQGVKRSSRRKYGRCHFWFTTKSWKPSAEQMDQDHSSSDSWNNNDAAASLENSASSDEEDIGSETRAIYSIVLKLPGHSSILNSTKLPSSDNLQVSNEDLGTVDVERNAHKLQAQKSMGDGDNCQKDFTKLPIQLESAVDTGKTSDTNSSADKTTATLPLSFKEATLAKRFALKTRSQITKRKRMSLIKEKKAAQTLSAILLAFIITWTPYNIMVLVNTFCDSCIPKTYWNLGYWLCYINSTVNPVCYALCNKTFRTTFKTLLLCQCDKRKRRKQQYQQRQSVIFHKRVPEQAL

Take `CC[C@@H]1CCCN1Cc1sc(NC(=O)c2cnc(N3CCC(C(=O)O)CC3)cn2)nc1-c1ccc(OC)c(C(F)(F)F)c1.Cl.Cl`: the fold change (FC) in data set [1] stood at 110; in data set [3], 1.6; in data set [5] it was 269; in data set [7] it was 158; in data set [8] it was 94. Moreover, the half-life (commonly the time needed for the level to fall by half in the phase considered) in data set [2] was 2.16 h. Moreover, in data set [4], the Activity entry was “Dose-dependent effect”. Further, the clearance (as a rule, the volume of plasma or blood freed of the substance per unit of time) in data set [6] is 15.3 mL/min/kg.
